# Laboratory results from ChEMBL document CHEMBL1149585, “Toward the development of chemoprevention agents. Part 1: Design, synthesis, and anti-inflammatory activities of a new class of 2,5-disubstituted-dioxacycloalkanes” (Bioorg Med Chem, 2007).
# How the values were obtained:
# [1] = tested on: Mus musculus; test: Toxicity in mouse assessed as tail bleeding time at 200 mg/kg, po after 45 mins; format: organism-based; parameters: dose 200 mg/kg, route oral; conditions: in vivo, 0.75 h
# In short: (§1)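 Male mice (18–22 g) were dosed orally, and bleeding time was recorded before dosing and at each post-dose time. Each mouse was held in a tube with its tail protruding, and a 2 mm tail cut was made. Blood was wiped away with tissue every 30 s until bleeding ceased, and the time was recorded. The comparison group received NS.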
# [2] = tested on: Mus musculus; test: Inhibition of xylene-induced ear edema in Kunming mouse at 20 mg/kg, po after 2 hrs relative to control; format: functional
# In short: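 Male Kunming mice (groups of 12; n = 11 per table footnote) were dosed orally as a suspension in 0.5% CMC, with CMC vehicle and positive control groups. After 30 min, 0.03 ml xylene went on both surfaces of the right ear, with the left ear as control. Mice were killed 2 h later. 7 mm ear punches were weighed, and edema was taken as right minus left weight. Groups were compared by one-way ANOVA, p < 0.05.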
# [3] = tested on: Mus musculus; test: Toxicity in mouse assessed as tail bleeding time at 200 mg/kg, po after 90 mins; format: organism-based; parameters: dose 200 mg/kg, route oral; conditions: in vivo, 1.5 h; in short: as §1
# [4] = tested on: Mus musculus; test: Toxicity in mouse assessed as tail bleeding time at 200 mg/kg, po after 60 mins; format: organism-based; parameters: dose 200 mg/kg, route oral; conditions: in vivo, 1 h; in short: as §1
# [5] = tested on: Mus musculus; test: Toxicity in mouse assessed as tail bleeding time at 200 mg/kg, po after 30 mins; format: organism-based; parameters: dose 200 mg/kg, route oral; conditions: in vivo, 0.5 h; in short: as §1
SMILES,Activity [1] [s],inhibition in vivo at 20 mg/kg [2] [%],Activity [3] [s],Activity [4] [s],Activity [5] [s]
C[C@@H]1O[C@H](c2ccccc2)OC[C@H]1NC(=O)c1ccccc1,118.9,43.9,118.9,118.6,118.7
O=C(N[C@H]1CCO[C@H](c2ccc(Cl)cc2)OC1)c1ccccc1,,29.5,,,
O=C(Cc1ccccc1)N[C@H]1CO[C@H](c2ccc([N+](=O)[O-])cc2)OC1,120.2,44.6,117.7,117.6,120.7
O=C(N[C@H]1CCO[C@@H](c2cccc([N+](=O)[O-])c2)OC1)c1ccccc1,,21.8,,,
O=C(N[C@H]1CO[C@H](c2cccc([N+](=O)[O-])c2)OC1)c1ccccc1,118,45.2,118.7,118.4,118.8
O=C(Cc1ccccc1)N[C@H]1CCCO[C@H](c2ccc(Cl)cc2)OC1,,23.1,,,
C[C@@H]1O[C@H](c2ccc(Cl)cc2)OC[C@H]1NC(=O)c1ccccc1,118.6,47.1,118.6,118.7,119.6
C[C@@H]1O[C@H](c2ccc([N+](=O)[O-])cc2)OC[C@H]1NC(=O)c1ccccc1,118.1,55.4,119,118.8,117.8
Cc1ccc([C@H]2OC[C@H](NC(=O)Cc3ccccc3)CO2)cc1,118.6,35.6,119.2,118.4,117.2
O=C(Cc1ccccc1)N[C@H]1CO[C@H](c2ccc(Cl)cc2)OC1,119.2,42,118.4,119.5,117.9
O=C(N[C@H]1CCO[C@@H](c2ccc(Cl)cc2)OC1)c1ccccc1,,28.2,,,
O=C(Cc1ccccc1)N[C@H]1CO[C@@H](c2ccccc2)OC1,119.3,38.5,118.9,117.8,118.5
O=C(Cc1ccccc1)N[C@H]1CO[C@H](c2cccc([N+](=O)[O-])c2)OC1,118.5,42.6,118.6,119.2,117.7
Cc1ccc([C@H]2OC[C@@H](NC(=O)Cc3ccccc3)CO2)cc1,118.6,36.5,119.2,118.4,117.2
C[C@@H]1O[C@H](c2ccc(Cl)cc2)OC[C@H]1NC(=O)Cc1ccccc1,119.6,46.1,119,118.6,118.4
C[C@@H]1O[C@H](/C=C/c2ccccc2)OC[C@H]1NC(=O)Cc1ccccc1,,33.3,,,
O=C(Cc1ccccc1)N[C@H]1CCO[C@H](c2ccc(Cl)cc2)OC1,,23.7,,,
O=C(Cc1ccccc1)N[C@H]1CCO[C@H](c2cccc([N+](=O)[O-])c2)OC1,,20.1,,,
O=C(Cc1ccccc1)N[C@H]1CCO[C@@H](c2ccc(Cl)cc2)OC1,,24.4,,,
O=C(Cc1ccccc1)N[C@H]1CO[C@@H](c2ccc([N+](=O)[O-])cc2)OC1,120.2,43.3,117.7,117.6,120.7
O=C(Cc1ccccc1)N[C@H]1CO[C@@H](c2cccc([N+](=O)[O-])c2)OC1,118.5,41.3,118.6,119.2,117.7
Cc1ccc([C@H]2OC[C@@H](NC(=O)Cc3ccccc3)[C@H](C)O2)cc1,118.6,41,118.5,119,117.9
C[C@@H]1O[C@@H](c2ccc([N+](=O)[O-])cc2)OC[C@H]1NC(=O)Cc1ccccc1,118.5,55.8,117.2,117.9,117.8
C[C@@H]1O[C@@H](c2cccc([N+](=O)[O-])c2)OC[C@H]1NC(=O)Cc1ccccc1,118.7,47.1,118.6,118.5,120.1
C[C@@H]1O[C@@H](c2ccccc2)OC[C@H]1NC(=O)c1ccccc1,,43.9,,,

SMILES,Activity [1] [s],inhibition in vivo at 20 mg/kg [2] [%],Activity [3] [s],Activity [4] [s],Activity [5] [s]
C[C@@H]1O[C@H](c2ccc([N+](=O)[O-])cc2)OC[C@H]1NC(=O)Cc1ccccc1,118.5,55.1,117.2,117.9,117.8
C[C@@H]1O[C@H](c2cccc([N+](=O)[O-])c2)OC[C@H]1NC(=O)Cc1ccccc1,118.7,46.5,118.6,118.5,120.1
O=C(Cc1ccccc1)N[C@H]1CO[C@@H](/C=C/c2ccccc2)OC1,,27.2,,,
O=C(Cc1ccccc1)N[C@H]1CCCO[C@H](c2cccc([N+](=O)[O-])c2)OC1,,19.2,,,
O=C(Cc1ccccc1)N[C@H]1CCCO[C@@H](c2ccc([N+](=O)[O-])cc2)OC1,,20.8,,,
O=C(Cc1ccccc1)N[C@H]1CO[C@@H](c2ccc(Cl)cc2)OC1,119.2,43.6,118.4,119.5,117.9
C[C@@H]1O[C@@H](c2ccccc2)OC[C@H]1NC(=O)Cc1ccccc1,119,40,117.9,118.6,118.5
O=C(Cc1ccccc1)N[C@H]1CCCO[C@@H](c2ccc(Cl)cc2)OC1,,23.7,,,
O=C(Cc1ccccc1)N[C@H]1CCO[C@@H](c2cccc([N+](=O)[O-])c2)OC1,,21.2,,,
O=C(N[C@H]1CCO[C@H](c2ccc([N+](=O)[O-])cc2)OC1)c1ccccc1,,19.2,,,
O=C(Cc1ccccc1)N[C@H]1CO[C@H](/C=C/c2ccccc2)OC1,,29.5,,,
O=C(Cc1ccccc1)N[C@H]1CCO[C@H](c2ccc([N+](=O)[O-])cc2)OC1,,18.9,,,
O=C(Cc1ccccc1)N[C@H]1CCO[C@@H](c2ccc([N+](=O)[O-])cc2)OC1,,19.6,,,
O=C(N[C@H]1CCO[C@H](c2cccc([N+](=O)[O-])c2)OC1)c1ccccc1,,20.8,,,
O=C(N[C@H]1CCO[C@@H](c2ccc([N+](=O)[O-])cc2)OC1)c1ccccc1,,20.2,,,
O=C(Cc1ccccc1)N[C@H]1CCCO[C@@H](c2cccc([N+](=O)[O-])c2)OC1,,19.9,,,
O=C(N[C@H]1CO[C@H](c2ccc([N+](=O)[O-])cc2)OC1)c1ccccc1,117.7,48.7,118.9,118.6,119.5
Cc1ccc([C@@H]2OC[C@@H](NC(=O)c3ccccc3)[C@H](C)O2)cc1,118.5,44.9,117.7,118.9,120.4
C[C@@H]1O[C@H](c2cccc([N+](=O)[O-])c2)OC[C@H]1NC(=O)c1ccccc1,118.2,,118.2,119.5,118.9
C[C@@H]1O[C@H](c2ccccc2)OC[C@H]1NC(=O)Cc1ccccc1,119,41.3,117.9,118.6,118.5
Cc1ccc([C@@H]2OC[C@@H](NC(=O)Cc3ccccc3)[C@@H](C)O2)cc1,118.6,42.3,118.5,119,117.9
O=C(Cc1ccccc1)N[C@H]1CO[C@H](c2ccccc2)OC1,119.3,37.8,118.9,117.8,118.5
C[C@@H]1O[C@@H](/C=C/c2ccccc2)OC[C@H]1NC(=O)Cc1ccccc1,,32.1,,,
O=C(Cc1ccccc1)N[C@H]1CCCO[C@H](c2ccc([N+](=O)[O-])cc2)OC1,,19.9,,,
C[C@H]1O[C@@H](c2ccc(Cl)cc2)OC[C@H]1NC(=O)Cc1ccccc1,119.6,46.4,119,118.6,118.4
